Data taken from ChEMBL document CHEMBL1122773 (1984).
In brackets after ≈: the same amount, converted by molar mass.

Tests used:
Type in all cases: functional
Mus musculus [1] = experiment: In vivo antibacterial activity against Proteus vulgaris (UC no 347) infected mice after sc administration
Outline: (§1)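 Fresh drug solutions were given subcutaneously (0.2 mL) or by oral intubation (0.5 mL), per line. Dosing was immediately after infection, then daily for 4 consecutive days, with 3 further days of observation. CD50 was calculated by Spearman-Karber.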

Mus musculus [2] = experiment: (§2) In vivo antibacterial activity against Escherichia coli(UC 311) infected mice after oral administration; outline: as §1
Mus musculus [3] = experiment: In vivo antibacterial activity against Streptococcus pneumoniae I(UC 41) infected mice after oral administration; outline: as §1
Mus musculus [4] = experiment: (§3) In vivo antibacterial activity against Proteus vulgaris(UC 347) infected mice after oral administration; outline: as §1
Mus musculus [5] = experiment: In vivo antibacterial activity against Streptococcus pyogenes(UC 152) infected mice after sc administration; outline: as §1
Mus musculus [6] = experiment: In vivo antibacterial activity against Streptococcus pneumoniae III(UC 3213) infected mice after oral administration; outline: as §1
Mus musculus [7] = experiment: In vivo antibacterial activity against Klebsiella pneumoniae (UC 58) infected mice after sc administration; outline: as §1
Mus musculus [8] = experiment: In vivo antibacterial activity against Bacteroides fragilis (UC no 6428) infected mice after sc administration
Mus musculus [9] = experiment: In vivo antibacterial activity against Escherichia coli (UC no 311) infected mice after sc administration; outline: as §1
Mus musculus [10] = experiment: In vivo antibacterial activity against Streptococcus pyogenes(UC 152) infected mice after oral administration; outline: as §1
Mus musculus [11] = experiment: (§4) In vivo antibacterial activity against Klebsiella pneumoniae(UC 58) infected mice after oral administration; outline: as §1
Mus musculus [12] = experiment: In vivo antibacterial activity against Plasmodium berghei infected mice (Mus musculus) after subcutaneous administration
Clostridioides difficile [13] = experiment: In vitro antibacterial activity against the anaerobic Clostridium difficile (Strain UC no.6857)
Outline: (§5)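 Agar dilution with serial twofold drug dilutions in Schaedler broth mixed into molten Wilkens-Chalgren agar. Strains grown 48 h on Schaedler agar, suspended to 0.5 McFarland, and 0.001 mL spotted by replicator. All steps done anaerobically. Incubation 48 h at 37 °C. MIC is the least drug inhibiting growth; a faint film or fewer than three colonies scored negative.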

[14] = test system: Staphylococcus epidermidis; experiment: In vitro antibacterial activity against the aerobic Staphylococcus epidermidis (Strain UC no.719)
Outline: (§6)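 Broth microdilution in brain/heart infusion broth with twofold drug dilutions. Inoculum was a standardized suspension giving 10⁵ viable cells/mL final. Plates were incubated 20 h at 37 °C. MIC (mcg/mL) = lowest concentration with no visible growth.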

[15] = test system: Bacteroides thetaiotaomicron; experiment: In vitro antibacterial activity against the anaerobic Bacteroides thetaiotaomicron (Strain UC no.6512); outline: as §5
Escherichia coli [16] = experiment: as §2; outline: as §1
Fusobacterium nucleatum = experiment: In vitro antibacterial activity against the anaerobic Fusobacterium nucleatum (Strain UC no.6324); outline: as §5
Proteus vulgaris [17] = experiment: as §3; outline: as §1
Cutibacterium acnes = experiment: In vitro antibacterial activity against the anaerobic Propionibacterium acnes(Strain UC no.6564); outline: as §5
Fusobacterium varium = experiment: In vitro antibacterial activity against the anaerobic Fusobacterium varium(Strain UC no.6052); outline: as §5
[18] = test system: Fusobacterium necrophorum; experiment: In vitro antibacterial activity against the anaerobic Fusobacterium necrophorum (Strain UC no.6568); outline: as §5
Staphylococcus aureus [19] = experiment: In vitro antibacterial activity against the aerobic Staphylococcus aureus (Strain UC no.6687); outline: as §6
[20] = test system: Prevotella melaninogenica; experiment: In vitro antibacterial activity against the anaerobic Bacteroides melaninogenicus (Strain UC no.6326); outline: as §5
Escherichia coli [21] = experiment: In vivo antibacterial activity against Escherichia coli(UC no 311) infected mice after sc administration; outline: as §1
Clostridium perfringens [22] = experiment: In vitro antibacterial activity against the anaerobic Clostridium perfringens (Strain UC no.6509)
Streptococcus pneumoniae [23] = experiment: In vivo antibacterial activity against Streptococcus pneumoniae III (UC no 3213) infected mice after sc administration (value in parenthesis is 95% confidence interval); outline: as §1
Pasteurella multocida [24] = experiment: In vivo antibacterial activity against Pasteurella multocida(UC no 264) infected mice after sc administration; outline: as §1
Streptococcus pneumoniae [25] = experiment: In vivo antibacterial activity against Streptococcus pneumoniae III(UC 3213) infected mice after oral administration (value in parenthesis is 95% confidence interval); outline: as §1
[26] = test system: Peptostreptococcus anaerobius; experiment: In vitro antibacterial activity against the anaerobic Peptostreptococcus anaerobius(Strain UC no.6321); outline: as §5
Staphylococcus aureus [27] = experiment: In vitro antibacterial activity against the aerobic Staphylococcus aureus (Strain UC no.6690); outline: as §6
Clostridium novyi = experiment: In vitro antibacterial activity against the anaerobic Clostridium novyi B(Strain UC no.6329); outline: as §5
Plasmodium berghei = experiment: In vivo activity against Plasmodium berghei in mice (Mus musculus) on oral administration
Staphylococcus aureus [28] = experiment: In vivo antibacterial activity against Staphylococcus aureus (UC no 76) infected mice after sc administration (value in parenthesis is 95% confidence interval); outline: as §1
Clostridium botulinum = experiment: In vitro antibacterial activity against the anaerobic Clostridium botulinum A(Strain UC no.6506)
Streptococcus pyogenes = experiment: In vivo antibacterial activity against Streptococcus pyogenes (UC no 152) infected mice after sc administration (value in parenthesis is 95% confidence interval); outline: as §1
Enterococcus faecalis = experiment: In vitro antibacterial activity against the aerobic […] (Strain UC no.694); outline: as §6
Staphylococcus aureus [29] = experiment: In vivo antibacterial activity against Staphylococcus aureus(UC 76) infected mice after oral administration (value in parenthesis is 95% confidence interval); outline: as §1
Clostridium perfringens [30] = experiment: In vitro antibacterial activity against the anaerobic Clostridium perfringens (Strain UC no.247)
Bacteroides fragilis [31] = experiment: In vitro antibacterial activity against the anaerobic Bacteroides fragilis (Strain UC no.6862); outline: as §5
Clostridioides difficile [32] = experiment: In vitro antibacterial activity against the anaerobic Clostridium difficile (Strain UC no.6858); outline: as §5
Staphylococcus aureus [33] = experiment: In vitro antibacterial activity against the aerobic Staphylococcus aureus (Strain UC no.6685); outline: as §6
Clostridioides difficile [34] = experiment: In vitro antibacterial activity against the anaerobic Clostridium difficile (Strain UC no.6861); outline: as §5
Eubacterium limosum = experiment: In vitro antibacterial activity against the anaerobic Eubacterium limosum(Strain UC no.6515); outline: as §5
Streptococcus pneumoniae [35] = experiment: In vivo antibacterial activity against Streptococcus pneumoniae I (UC no 41) infected mice after sc administration (value in parenthesis is 95% confidence interval); outline: as §1
Proteus vulgaris [36] = experiment: In vivo antibacterial activity against Proteus vulgaris(UC no 347) infected mice after sc administration; outline: as §1
Clostridium tertium = experiment: In vitro antibacterial activity against the anaerobic Clostridium tertium(Strain UC no.6508); outline: as §5
Bacteroides fragilis [37] = experiment: In vitro antibacterial activity against the anaerobic Bacteroides fragilis (Strain UC no.6513); outline: as §5
[38] = test system: Parabacteroides distasonis; experiment: In vitro antibacterial activity against the anaerobic Bacteroides distasonis (Strain UC no.6518)
Clostridioides difficile [39] = experiment: In vitro antibacterial activity against the anaerobic Clostridium difficile (Strain UC no.6860); outline: as §5
Eggerthella lenta = experiment: In vitro antibacterial activity against the anaerobic Eubacterium lentum(Strain UC no.6522); outline: as §5
Pasteurella multocida [40] = experiment: In vitro antibacterial activity against the aerobic Pasteurella multocida (Strain UC no.264); outline: as §6
Klebsiella pneumoniae = experiment: as §4; outline: as §1

In the case of `CCC[C@@H]1C[C@@H](C(=O)N[C@@H]([C@H]2O[C@H](SC)[C@H](O)[C@@H](O)[C@H]2O)[C@H](C)Cl)N(C)C1` [CLINDAMYCIN], the CD50 (Mus musculus [1]) is reported as >160 mg/kg, the CD50 (Mus musculus [2]) is reported as >400 mg/kg and the CD50 (Mus musculus [3]) is reported as 45.5 mg/kg. The CD50 (Mus musculus [4]) was >400 mg/kg, the CD50 (Mus musculus [5]) was 2.3 mg/kg and the CD50 (Mus musculus [6]) was 37.9 mg/kg. For the same molecule, the CD50 (Mus musculus [7]) was >320 mg/kg, the CD50 (Mus musculus [8]) was 14.4 mg/kg and the CD50 (Mus musculus [9]) was >160 mg/kg. For the same molecule, the CD50 (Mus musculus [10]) was 12.3 mg/kg, the CD50 (Mus musculus [11]) was >400 mg/kg and the CD50 (Mus musculus [12]) was 53 mg/kg.
For `CC[C@@H]1CCN[C@H](C(=O)N[C@@H]([C@H]2O[C@H](SC)[C@H](O)[C@@H](O)[C@H]2O)[C@H](C)Cl)C1` [PIRLIMYCIN], the MIC (Clostridioides difficile [13]) was 125 µg/mL (≈ 304 µM), the MIC [14] was 0.2 µg/mL (≈ 0.487 µM) and the MIC [15] was 0.5 µg/mL (≈ 1.22 µM). The CD50 (Escherichia coli [16]) was >400 mg/kg, the MIC (Fusobacterium nucleatum) was 0.06 µg/mL (≈ 0.146 µM) and the CD50 (Proteus vulgaris [17]) was >400 mg/kg. For the same molecule, the MIC (Cutibacterium acnes) was 0.12 µg/mL (≈ 0.292 µM), the MIC (Fusobacterium varium) was 3.9 µg/mL (≈ 9.49 µM) and the MIC [18] was 0.06 µg/mL (≈ 0.146 µM). The MIC (Staphylococcus aureus [19]) was 0.2 µg/mL (≈ 0.487 µM), the MIC [20] was 0.06 µg/mL (≈ 0.146 µM) and the CD50 (Escherichia coli [21]) was >160 mg/kg. The MIC (Clostridium perfringens [22]) was 0.12 µg/mL (≈ 0.292 µM), the CD50 (Streptococcus pneumoniae [23]) was 2.7 mg/kg and the CD50 (Pasteurella multocida [24]) was >160 mg/kg. For the same molecule, the CD50 (Streptococcus pneumoniae [25]) was 17.7 mg/kg, the MIC [26] was 0.12 µg/mL (≈ 0.292 µM) and the MIC (Staphylococcus aureus [27]) was 0.2 µg/mL (≈ 0.487 µM). For the same molecule, the MIC (Clostridium novyi) was 0.12 µg/mL (≈ 0.292 µM), the CD50 (Plasmodium berghei) was >50 mg/kg and the CD50 (Staphylococcus aureus [28]) was 0.4 mg/kg. For the same molecule, the MIC (Clostridium botulinum) was < 0.03 µg/mL, the CD50 (Streptococcus pyogenes) was 0.25 mg/kg and the MIC (Enterococcus faecalis) was 6.25 µg/mL (≈ 15.2 µM). The CD50 (Staphylococcus aureus [29]) was 2.9 mg/kg, the MIC (Clostridium perfringens [30]) was 0.12 µg/mL (≈ 0.292 µM) and the MIC (Bacteroides fragilis [31]) was 15.6 µg/mL (≈ 38 µM). The MIC (Clostridioides difficile [32]) was 3.9 µg/mL (≈ 9.49 µM), the MIC (Staphylococcus aureus [33]) was > 25 µg/mL and the MIC (Clostridioides difficile [34]) was 2 µg/mL (≈ 4.87 µM). The MIC (Eubacterium limosum) was 2 µg/mL (≈ 4.87 µM), the CD50 (Streptococcus pneumoniae [35]) was 1.7 mg/kg and the CD50 (Proteus vulgaris [36]) was >160 mg/kg. For the same molecule, the MIC (Clostridium tertium) was 7.8 µg/mL (≈ 19 µM), the MIC (Bacteroides fragilis [37]) was 0.12 µg/mL (≈ 0.292 µM) and the MIC [38] was < 0.03 µg/mL. The MIC (Clostridioides difficile [39]) was 500 µg/mL (≈ 1220 µM), the MIC (Eggerthella lenta) was 1 µg/mL (≈ 2.43 µM) and the MIC (Pasteurella multocida [40]) was 62.5 µg/mL (≈ 152 µM). The CD50 (Klebsiella pneumoniae) was >400 mg/kg.
